According to ChEMBL document CHEMBL4350958, “Rational Design of Short Peptide Variants by Using Kunitzin-RE, an Amphibian-Derived Bioactivity Peptide, for Acquired Potent Broad-Spectrum Antimicrobial and Improved Therapeutic Potential of Commensalism Coinfection of Pathogens” (J Med Chem, 2019):

Tests used:
[1] = tested on: Salmonella typhimurium; experiment: Bactericidal activity against Salmonella typhimurium ATCC 14028 incubated for 24 hrs followed by replating on agar plate and measured after overnight incubation; type: functional, Salmonella enterica subsp. enterica serovar Typhimurium; details: for MBC: Salmonella enterica, ATCC 14028, 24 h, read-out: MBC>99.9
Method in brief: (§1)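 Mid-log bacteria diluted in MHB to (0.5–1) × 10^5 CFU/mL and mixed 1:1 with peptide serially diluted in 0.2% BSA. After 24 h at 37 °C, 50 μL of each mixture was plated on agar and incubated overnight. MBC taken as the lowest concentration killing >99.9% of cells. At least three independent experiments, each with three technical replicates.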

[2] = tested on: Escherichia coli; experiment: Antibacterial activity against Escherichia coli ATCC 25922 measured after 18 to 24 hrs in presence of CaCl2; type: functional
[3] = tested on: Staphylococcus aureus; experiment: Antibacterial activity against Staphylococcus aureus ATCC 29213 measured after 18 to 24 hrs in presence of KCl; type: functional
[4] = tested on: Escherichia coli; experiment: Antibacterial activity against Escherichia coli ATCC 25922 measured after 18 to 24 hrs in presence of NaCl; type: functional
[5] = tested on: Escherichia coli; experiment: Antibacterial activity against Escherichia coli UB1005 measured after 24 hrs; type: functional
Method in brief: (§2)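 Broth microdilution adapted from NCCLS. Mid-log bacteria were diluted in MHB to a final (0.5–1) × 10^5 CFU mL−1. Peptides were serially diluted in 0.2% BSA and mixed with an equal volume of cells. After 24 h at 37 °C, MIC was read at A492 as the lowest concentration inhibiting 95% of growth. At least three independent experiments, each with three technical replicates.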

[6] = Therapeutic index, ratio of MHC10 for hemolytic activity in human RBC to MIC95 against Candida tropicalis cgmcc2.1975; type: toxicity; details: human red blood cells (erythrocytes), read-out: TI
Method in brief: (§3)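 Therapeutic index = MHC divided by MIC. MHC is the lowest concentration giving >10% lysis of human RBC (1 h, 37 °C, 1-128 µM, A576). MIC is 95% growth inhibition by broth microdilution: bacteria in MHB 24 h at 37 °C; Candida in MOPS-buffered RPMI 1640 at (0.5–1) × 10^3 CFU mL−1, 48 h at 28 °C.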

[7] = tested on: Pseudomonas aeruginosa; experiment: Antibacterial activity against Pseudomonas aeruginosa ATCC 27853 measured after 24 hrs; type: functional; method in brief: as §2
[8] = tested on: Candida parapsilosis; experiment: Antifungal activity against Candida parapsilosis cgmcc2.3989 measured after 48 hrs by broth microdilution method; type: functional
Method in brief: (§4)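 Modified CLSI M27-A2 microdilution. Yeast colonies were diluted in MOPS-buffered RPMI 1640 to a final (0.5–1) × 10^3 CFU mL−1 and mixed with an equal volume of peptide serially diluted in 0.2% BSA. After 48 h at 28 °C, MIC was read at A492 as the lowest concentration inhibiting 95% of growth. At least three independent experiments, each with three technical replicates.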

[9] = tested on: Escherichia coli; experiment: Antibacterial activity against Escherichia coli ATCC 25922 measured after 18 to 24 hrs in presence of FeCl3; type: functional
[10] = tested on: Staphylococcus aureus; experiment: Bactericidal activity against Staphylococcus aureus ATCC 25923 incubated for 24 hrs followed by replating on agar plate and measured after overnight incubation; type: functional; details: for MBC: ATCC 25923, 24 h, read-out: MBC>99.9
Method in brief: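 After the 24 h, 37 °C MHB microdilution MIC assay, 50 μL from each well was plated on agar and incubated overnight. MBC taken as lowest peptide concentration killing >99.9% of cells. At least three independent experiments, each with three technical replicates.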

[11] = tested on: Staphylococcus aureus; experiment: Antibacterial activity against Staphylococcus aureus ATCC 29213 measured after 18 to 24 hrs in presence of CaCl2; type: functional
[12] = tested on: Escherichia coli; experiment: Antibacterial activity against Escherichia coli ATCC 25922 measured after 18 to 24 hrs in presence of NH4Cl; type: functional
[13] = Therapeutic index, ratio of MHC10 for hemolytic activity in human RBC to MIC95 against Staphylococcus aureus ATCC 25923; type: toxicity; details: human red blood cells (erythrocytes), read-out: TI; method in brief: as §3
[14] = tested on: Candida tropicalis; experiment: Antifungal activity against Candida tropicalis cgmcc2.1975 measured after 48 hrs by broth microdilution method; type: functional; method in brief: as §4
[15] = tested on: Escherichia coli; experiment: Antibacterial activity against Escherichia coli 078 measured after 24 hrs; type: functional; method in brief: as §2
[16] = tested on: Escherichia coli; experiment: Bactericidal activity against Escherichia coli 078 incubated for 24 hrs followed by replating on agar plate and measured after overnight incubation; type: functional; details: for MBC: Escherichia coli, 078, 24 h, read-out: MBC>99.9
Method in brief: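 After the 24 h, 37 °C MHB microdilution (0.5–1 × 10^5 CFU mL−1 inoculum, peptides diluted in 0.2% BSA), 50 μL from each well was plated on agar and incubated overnight. MBC was taken as the lowest concentration killing >99.9% of cells. Three or more independent experiments, each with triplicate technical replicates.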

[17] = tested on: Erythrocyte; experiment: Hemolytic activity in human RBC measured after 1 hr; type: ADME, cell-based
Method in brief: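 Fresh healthy-donor human erythrocytes at ~1% (v/v) in PBS pH 7.4, mixed 1:1 with peptide (1–128 µM), 1 h at 37 °C. After centrifugation at 1000×g, supernatant hemoglobin read at 576 nm. Untreated cells set 0% and 0.1% Triton X-100 set 100%. MHC defined as the concentration giving >10% hemolysis. Three or more independent experiments, triplicates.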

[18] = Therapeutic index, ratio of MHC10 for hemolytic activity in human RBC to MIC95 against Candida albicans cgmcc2.2086; type: toxicity; details: human red blood cells (erythrocytes), read-out: TI; method in brief: as §3
[19] = tested on: Staphylococcus aureus; experiment: Antibacterial activity against Staphylococcus aureus ATCC 29213 measured after 18 to 24 hrs in presence of FeCl3; type: functional
[20] = tested on: Candida albicans; experiment: Antifungal activity against Candida albicans cgmcc2.2086 measured after 48 hrs in presence of NH4Cl by broth microdilution method; type: functional
[21] = Conformational stability in pH 7.4 sodium phosphate buffer assessed as absorption spectra at minimum dichroic band at 35 uM by CD spectra analysis; type: physicochemical; details: pH 7.4, 35 µM
Method in brief: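 CD spectra from 190 to 250 nm of peptide at 35 μM in 10 mM PBS, 30 mM SDS micelles or 50% TFE, recorded in a 1.0-mm quartz cell. Ellipticity was converted to mean residue ellipticity. Three independent scans, each averaged over more than 3 runs.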

[22] = tested on: Escherichia coli; experiment: Bactericidal activity against Escherichia coli K99 incubated for 24 hrs followed by replating on agar plate and measured after overnight incubation; type: functional; details: for MBC: K99, 24 h, read-out: MBC>99.9; method in brief: as §1
[23] = tested on: Escherichia coli; experiment: Antibacterial activity against Escherichia coli ATCC 25922 measured after 24 hrs; type: functional; method in brief: as §2
[24] = Therapeutic index, ratio of MHC10 for hemolytic activity in human RBC to MIC95 against Escherichia coli ATCC 25922; type: toxicity; details: human red blood cells (erythrocytes), pooled result: one value given for 9 cell lines, strains, targets or settings, read-out: TI; method in brief: as §3
[25] = tested on: Escherichia coli; experiment: Antibacterial activity against Escherichia coli K88 measured after 24 hrs; type: functional; method in brief: as §2
[26] = tested on: Escherichia coli; experiment: Antibacterial activity against Escherichia coli ATCC 25922 measured after 18 to 24 hrs in presence of ZnCl2; type: functional
[27] = tested on: Pseudomonas aeruginosa; experiment: Bactericidal activity against Pseudomonas aeruginosa ATCC 27853 incubated for 24 hrs followed by replating on agar plate and measured after overnight incubation; type: functional; method in brief: as §1
[28] = Lodderomyces parapsilosis, cgmcc2.3989, 48 h

H-AARIILRFRFR-NH2
MBC [1]: 8 µM
MIC95 [2]: 32 µM
MIC95 [3]: 2 µM
MIC95 [4]: 64 µM
MIC95 ([5]; UB1005, 24 h): 4 µM
selectivity ratio [6]: 50.8
MIC95 ([7]; ATCC 27853, 24 h): > 128 µM
MIC95 [8, 28]: 4 µM
MIC95 [9]: 16 µM
MBC [10]: 4 µM
MIC95 [11]: 4 µM
MIC95 [12]: 4 µM
selectivity ratio [13]: 128
MIC95 ([14]; cgmcc2.1975, 48 h): 4 µM
MIC95 ([15]; Escherichia coli, 078, 24 h): 4 µM
MBC [16]: 8 µM
MHC10 [17]: > 128 µM
selectivity ratio [18]: 50.8
MIC95 [19]: 4 µM
MIC95 ([20]; cgmcc2.2086, 48 h): 4 µM
Wavelength of minimum CD band [21]: 200 nm
MBC [22]: 4 µM
MIC95 ([23]; ATCC 25922, 24 h): 8 µM
selectivity ratio [24]: 43.5
MIC95 ([25]; K88, 24 h): 4 µM
MIC95 [26]: 4 µM

H-AARIILRRRFR-NH2
MBC [1]: 64 µM
MIC95 [2]: 128 µM
MIC95 [3]: 32 µM
MIC95 [4]: 128 µM
MIC95 ([5]; UB1005, 24 h): 16 µM
selectivity ratio [6]: 3.17
MIC95 ([7]; ATCC 27853, 24 h): > 128 µM
MIC95 [8, 28]: 64 µM
MIC95 [9]: 32 µM
MBC [10]: 64 µM
MIC95 [11]: 128 µM
MIC95 [12]: 8 µM
selectivity ratio [13]: 13.4
MIC95 ([14]; cgmcc2.1975, 48 h): 64 µM
MIC95 ([15]; Escherichia coli, 078, 24 h): 16 µM
MBC [16]: 32 µM
MHC10 [17]: > 128 µM
selectivity ratio [18]: 3.17
MIC95 [19]: 16 µM
MIC95 ([20]; cgmcc2.2086, 48 h): > 128 µM
Wavelength of minimum CD band [21]: 200 nm
MBC [22]: 16 µM
MIC95 ([23]; ATCC 25922, 24 h): 8 µM
selectivity ratio [24]: 14.8
MIC95 ([25]; K88, 24 h): 16 µM
MIC95 [26]: 8 µM

H-AARIILRTRFR-NH2
MBC [1]: 32 µM
MIC95 [2]: > 128 µM
MIC95 [3]: 32 µM
MIC95 [4]: > 128 µM
MIC95 ([5]; UB1005, 24 h): 4 µM
selectivity ratio [6]: 4
MIC95 ([7]; ATCC 27853, 24 h): > 128 µM
MIC95 [8, 28]: 64 µM
MIC95 [9]: 16 µM
MBC [10]: 32 µM
MIC95 [11]: 64 µM
MIC95 [12]: 8 µM
selectivity ratio [13]: 16
MIC95 ([14]; cgmcc2.1975, 48 h): 32 µM
MIC95 ([15]; Escherichia coli, 078, 24 h): 4 µM
MBC [16]: 8 µM
MHC10 [17]: > 128 µM
selectivity ratio [18]: 4
MIC95 [19]: 16 µM
MIC95 ([20]; cgmcc2.2086, 48 h): > 128 µM
Wavelength of minimum CD band [21]: 200 nm
MBC [22]: 8 µM
MIC95 ([23]; ATCC 25922, 24 h): 8 µM
selectivity ratio [24]: 27.4
MIC95 ([25]; K88, 24 h): 4 µM
MIC95 [26]: 8 µM

POLYMYXIN B
MBC>99.9 ([1]; Salmonella enterica subsp. enterica serovar Typhimurium): 2 µM
MIC95 [2]: 16 µM
MIC95 [3]: 32 µM
MIC95 [4]: 4 µM
MIC95 [5]: 1 µM
MIC95 [7]: 2 µM
MIC95 [8]: 8 µM
MIC95 [9]: 2 µM
MBC>99.9 [10]: > 128 µM
MIC95 [11]: 64 µM
MIC95 [12]: 2 µM
MIC95 [14]: > 128 µM
MIC95 [15]: 1 µM
MBC>99.9 [16]: 1 µM
MBC>99.9 [27]: 4 µM
MIC95 [19]: 32 µM
MIC95 [20]: 32 µM
MBC>99.9 [22]: 1 µM
MIC95 [23]: 2 µM
MIC95 [25]: 0.5 µM
MIC95 [26]: 2 µM
